CHRM4 antagonist: human M4 muscarinic receptor antagonists, primary screen, CHO cells, Fluo-8 calcium fluorescence; inhibition, % at 3 µM; 360,000 tested, 0.73% active; Muscarinic acetylcholine receptor M4 (Homo sapiens), P08173; CHO-hM4 cells, ACh EC80;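 active means inhibition above its plate's cutoff, the mean inhibition of sample wells plus 3 SD, cut at about 27% in these data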;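 further: 0% = acetylcholine EC80 with DMSO and 100% = DMSO without agonist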
M4 ag: human M4 muscarinic receptor agonists, primary screen, CHO-K1 cells, Fluo-8 calcium fluorescence; activation, % at 3 µM; CHO-K1 hM4/Gqi5; vehicle 0%, full acetylcholine response 100%; 360,000 tested, 0.14% active;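 active means activation above the run mean over all test wells plus 3 SD, cut at about 32% in these data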;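 further: peak over basal fluorescence ratio per well then scaled between controls; 0% = DMSO wells and 100% = acetylcholine at EC100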
CHRM4 PAM: human M4 muscarinic receptor positive allosteric modulators, primary screen, CHO-K1 cells, Fluo-8 calcium fluorescence | CHO-K1 hM4/Gqi5, ACh EC20; 0% = ACh EC20, 100% = maximal ACh | activation, % at 3 µM | 360,000 tested, 0.4% active | AID 624126, 2012;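 active means activation above its plate's cutoff, the mean activation of sample wells plus 3 SD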
M5 PAM: human M5 muscarinic receptor positive allosteric modulators, primary screen, CHO-K1 cells, Fluo-8 calcium fluorescence; CHO-K1 hM5, ACh EC20 PAM; 0% = ACh EC20, 100% = ACh EC100; activation, % at 3 µM; 360,000 tested, 0.3% active; AID 624038, 2012;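 active means activation above the run cutoff, the mean activation of all test compounds plus 3 SD, cut at about 18% in these data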
Target sequence (P08912 whole entry, looked up): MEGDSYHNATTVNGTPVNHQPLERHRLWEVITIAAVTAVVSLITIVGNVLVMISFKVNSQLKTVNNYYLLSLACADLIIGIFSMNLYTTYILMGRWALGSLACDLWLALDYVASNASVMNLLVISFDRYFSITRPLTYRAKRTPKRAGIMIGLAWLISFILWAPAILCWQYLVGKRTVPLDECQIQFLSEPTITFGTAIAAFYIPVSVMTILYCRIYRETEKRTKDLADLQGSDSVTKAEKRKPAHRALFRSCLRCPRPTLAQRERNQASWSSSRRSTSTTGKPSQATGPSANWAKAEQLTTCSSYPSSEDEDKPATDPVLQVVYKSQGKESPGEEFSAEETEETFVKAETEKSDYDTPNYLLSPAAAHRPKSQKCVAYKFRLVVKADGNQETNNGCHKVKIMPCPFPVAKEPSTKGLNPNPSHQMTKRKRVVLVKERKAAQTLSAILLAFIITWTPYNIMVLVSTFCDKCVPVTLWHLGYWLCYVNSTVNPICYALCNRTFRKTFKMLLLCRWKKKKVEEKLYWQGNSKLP
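System: CHO-K1 hM5 cells. Reagent: acetylcholine, EC20 level. Compound dosing: single dose, 3 µM nominal final test concentration. Timing: Post-acetylcholine fluorescence recording 140 s. Detection: Fluo-8 calcium fluorescence. Read-out: % activation, ACh-normalized. Benchmarks: ACh EC20 and EC100 wells. Repeats: singlicate, one well per test compound.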
CHRM5 agonist: human M5 muscarinic receptor agonists, primary screen, CHO-K1 cells, Fluo-8 calcium fluorescence; Muscarinic acetylcholine receptor M5 (Homo sapiens), P08912; CHO-K1 hM5 cells; 0% DMSO wells, 100% maximal acetylcholine response; activation, % at 3 µM; 360,000 tested, 0.19% active;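 active means activation above the run's mean over test compounds plus 3 SD, cut at about 23% in these data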;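 further: signal is peak over basal fluorescence ratio across the kinetic read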
M5 antag: human M5 muscarinic receptor antagonists, primary screen, CHO cells, Fluo-8 calcium fluorescence; 360,000 tested, 0.59% active; inhibition, % at 3 µM; Muscarinic acetylcholine receptor M5 (Homo sapiens), P08912; CHO-hM5 cells, ACh EC80;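 active means inhibition above a per-plate cutoff, the mean of that plate's test compounds plus 3 SD, cut at about 27% in these data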;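 further: 0% = acetylcholine EC80 with DMSO and 100% = DMSO without agonist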
* hit, by the source's call; . = not tested or not shown. Rows were chosen to be rich in hits. Some 1.8% of all compounds tested hit in one or more screens of this group.

SMILES | CHRM4 antagonist | M4 ag | CHRM4 PAM | M5 PAM | CHRM5 agonist | M5 antag
COC(=O)C1=C(c2ccc(C(C)=O)cc2)C[C@@H]2CC[C@H]1N2C(=O)NCc1ccc(C(F)(F)F)cc1 | 2 | 36* | -6 | -19 | 38* | 13
C1=C(CCNCc2ccccc2)CCCC1 | 1 | 1 | 1 | -4 | -1 | 3
N#CC(c1ccccc1)N1CCOCC1 (stereo not drawn) | 5 | 1 | 2 | 1 | 0 | 12
c1ccc2c(c1)Sc1ccccc1N2CC1CN2CCC1CC2 (stereo not drawn) | 98* | 1 | -16 | -19 | -1 | 98*
CNC(=O)O/N=C/c1nn(C(=O)C(C)(C)C)cc1Br | 7 | 14 | -15 | -10 | 3 | 16
Clc1ccc(C(OCCN2CCCCC2)c2ccccc2)cc1 (stereo not drawn) | 38* | 5 | -19 | -18 | -1 | 57*
C[C@@H]1CN([C@H](C)CO)C(=O)CCCn2nncc2CO[C@H]1CN(C)C(=O)Oc1cccc2ccccc12 | -9 | 1 | 0 | 2 | 0 | -5
C[C@@H]1O[C@@H](O[C@H]2C[C@@H](O)[C@]3(CO)[C@H]4[C@H](O)C[C@]5(C)[C@@H](C6COC(=O)C6)CC[C@]5(O)[C@@H]4CC[C@]3(O)C2)[C@H](O)[C@H](O)[C@H]1O (stereo partly drawn) | 34* | 1 | -15 | -7 | 0 | -5
N[C@@H](CCl)C(=O)O | 51* | 1 | -16 | -8 | 2 | 7
COC(=O)C1=C(c2ccc(F)cc2F)C[C@@H]2CC[C@H]1N2C | 29* | 1 | -18 | -38 | -12 | 21
CN(c1ccccc1)P(=O)(N1CC1)N1CC1 | -4 | 1 | 12 | 9 | 7 | 3
C[C@H]1OC[C@@H](C[N+](C)(C)C)O1 | 73* | 98* | -19 | -12 | 107* | 96*
COC(=O)C1=C(c2ccc(OCc3ccccc3)cc2)C[C@@H]2CC[C@H]1N2C | -3 | 6 | -10 | -15 | -2 | -3
COc1ccc2nc(-c3ccc(CN4CCC(n5c(=O)[nH]c6ccccc65)CC4)cc3)c(-c3ccccc3)nc2c1 | 12 | 10 | -9 | -20 | 21 | 18
C[N+]1(C)[C@@H]2CC[C@H]1CC(OC(=O)C(c1ccccc1)c1ccccc1)C2 (stereo partly drawn) | 99* | 16 | -18 | -17 | -3 | 99*
COc1ccc(CCNC(=O)c2c(N)n(CCN3CCOCC3)c3nc4ccccc4nc23)cc1OC | 18 | 17 | -21 | -15 | 0 | 34*
CC12CCC(=O)C=C1CC(N1CC1)C1C2CCC2(C)C(O)CCC12 (stereo not drawn) | -1 | 0 | -1 | 2 | 1 | 7
Cc1[nH]c2ccc(OC(F)(F)F)cc2c1CCNCc1cccc([N+](=O)[O-])c1 | 16 | 24 | -11 | -13 | 17 | 29*
COc1ccc(NS(=O)(=O)c2ccc(OCC(=O)N3CCN(C)CC3)cc2)cc1Cl | -10 | 3 | 1 | -3 | -4 | -3
FC(F)(F)c1ccccc1CNCCc1c[nH]c2ccccc12 | -11 | 3 | -2 | 1 | 0 | 0
Cc1c(NC(NC(=O)CF)C(Cl)(Cl)Cl)c(=O)n(-c2ccccc2)n1C (stereo not drawn) | 5 | 2 | 2 | 2 | -1 | 6
CCOC(=O)[C@]12Cc3ccc(C)cc3[C@H]1N(C1CCCCC1)C(=O)c1ccccc12 | 6 | -3 | 2 | 13 | 11 | 6
CC(C)c1ccc(NC(=O)CCNC(=O)N2C[C@H]3C[C@@H](C2)c2cccc(=O)n2C3)cc1 | -14 | 0 | 6 | 3 | 0 | 1
CCN(CC)c1ccc(/C=C2\C(=O)NC(=S)N(C)C2=O)o1 | 8 | 12 | -9 | -8 | 37* | 13
CCCNC(=O)c1c(N)n(Cc2ccc3c(c2)OCO3)c2nc3ccccc3nc12 | 3 | 1 | -3 | 7 | 4 | -7
SMILES | CHRM4 antagonist | M4 ag | CHRM4 PAM | M5 PAM | CHRM5 agonist | M5 antag
COC1CC2C=C(C)C=CC=CC(=O)NC(c3ccccc3)CC=CCCC(O)CC(=O)C2=C1O (stereo not drawn) | 87* | 21 | -14 | -20 | 16 | 54*
O=C1NC(=O)N(c2ccccc2F)C(=O)/C1=C/c1ccc(Sc2nc3ccccc3[nH]2)o1 | 21 | 41* | -28 | -9 | 16 | 5
O=c1[nH]c2ccccc2n1C1CCN(Cc2ccc(-c3nc4ccccc4nc3-c3ccccc3)cc2)CC1 | 6 | 14 | 3 | -22 | 32* | 26
CC(C)=CCN1CC[C@@]2(C)c3cc(O)ccc3CC1C2C (stereo partly drawn) | 34* | 1 | -16 | -23 | -6 | 25
N#Cc1ccc(CN2Cc3ccccc3-n3nncc3C2)cc1 | -14 | 1 | 1 | 5 | -1 | -4
CCn1ccnc1CN1CCCC(C(=O)c2cccc(C(F)(F)F)c2)C1 (stereo not drawn) | 47* | 3 | -20 | -11 | -9 | 1
CN1C[C@H](CO)C=C2c3cccc4[nH]cc(c34)C[C@H]21 | -12 | 2 | 7 | 3 | 1 | 4
Cc1ccc2c(C)cccc2c1 | -16 | 3 | 12 | -2 | 2 | 9
O=C(COC(=O)Cc1ccccc1)NC(=O)NC1CCCCC1 | -1 | 1 | 6 | -2 | 2 | 5
C[N+]1(C)C2CC(OC(=O)[C@H](CO)c3ccccc3)CC1C1OC12 (stereo partly drawn) | . | . | . | -18 | -2 | 99*
O=C1CN=C(c2ccccc2)c2cc([N+](=O)[O-])ccc2N1 | -1 | 2 | -1 | -2 | 4 | 1
CCN(CC)c1ccc(/C=C2\C(=O)NC(=S)N(c3ccc(OC)cc3OC)C2=O)o1 | 10 | 17 | -5 | -11 | 34* | 3
O=C1NC(=O)N(c2ccccc2)C(=O)/C1=C/c1ccc(Sc2ccccc2)o1 | -1 | 3 | 6 | 6 | 2 | -1
